Calls of active or inactive are those of the source. The calls are words filed in the database; no cut-off is given here.
Assays:
[1] = test system: PC-3; test: Inhibition of Mycoplasma hominis-induced NF kappaB activation in human PC3 cells at 16 ug/ml; assay type: functional, cell-based
How it was run: (§1)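 Cells transiently transfected (FuGENE 6) with NF-κB firefly luciferase reporter plus pRL-TK Renilla control. After 24 h, GFLX 16 μg/ml for 24 h, then serum-free medium with GFLX again. Stimulation: PGN 1 μg/ml or M. hominis membrane fraction 0.1 μg/ml for 6 h, TNF-α 10 ng/ml for 2 h. Dual luciferase read-out; three experiments.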

[2] = test system: PC-3; test: Suppression of TNF alpha-stimulated IL8 secretion in human PC3 cells; assay type: functional, cell-based
How it was run: (§2)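 Cells seeded, transfected 24 h later, given GFLX 16 μg/ml 24 h after transfection. Then serum-free medium with fresh GFLX plus stimulus: PGN 1 μg/ml, M. hominis membrane fraction 0.1 μg/ml or […] for 6 h; TNF-α 10 ng/ml for 2 h. IL-8 in supernatant by ELISA; means ± SD, three experiments.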

[3] = test system: PC-3; test: Suppression of PMA-stimulated IL8 secretion in human PC3 cells; assay type: functional; how it was run: as §2
[4] = test system: PC-3; test: Inhibition of TNF alpha-stimulated IL8 mRNA expression in human PC3 cells at 16 ug/ml after 48 hrs; assay type: functional, cell-based
How it was run: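 PC-3 cells seeded 4 × 10^5 per 35-mm dish, grown 24 h, then GFLX 16 μg/ml for 48 h with medium and drug refreshed every 24 h. Cells moved to serum-free RPMI with GFLX and given TNF-α 10 ng/ml for 4 h. TRIzol RNA, oligo(dT) RT, 23-cycle PCR for IL-8 and β-actin. Densitometric IL-8/β-actin band ratio.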

[5] = test system: PC-3; test: Suppression of TNF alpha-stimulated IL8 secretion in human PC3 cells at 16 ug/ml added 30 mins after stimulation; assay type: functional; conditions: PC-3, 0.5 h
How it was run: (§3)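 PC-3 cells seeded 2 × 10^5/well and grown 24 h. GFLX 16 μg/ml added together with TNF-α (0, 5, 10, 25 ng/ml), or 30 or 60 min after it. Total TNF-α exposure 120 min. Secreted IL-8 measured by ELISA; means ± SD of three experiments.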

[6] = test system: PC-3; test: Suppression of TNF alpha-stimulated IL8 D-240 mutant promoter activity in human PC3 cells at 16 ug/ml dual luciferase reporter assay; assay type: functional, cell-based
How it was run: (§4)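 PC-3 cells seeded 4 × 10^4/well and transfected with an IL-8 5′-deletion luciferase construct plus pRL-TK. 24 h later, GFLX 16 μg/ml for 24 h. Then serum-free medium, fresh GFLX and TNF-α 10 ng/ml for 2 h. Promoter activity by dual luciferase assay; means ± SD of three experiments.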

[7] = test system: PC-3; test: Cytotoxicity against human PC3 cells at 16 ug/ml relative to control; assay type: cell-based
How it was run: (§5)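 PC-3 cells seeded 5 × 10^4/well, grown 24 h, then exposed to GFLX (from 2 mg/ml stock in 0.1 N NaOH; equal NaOH as control) for 48 h. Viability read with a modified MTT method (cell counting kit 8), expressed as % of untreated controls; mean ± SD, n = 3.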

[8] = Decrease in IL8 secretion in human prostatic myofibroblast cells at 16 ug/ml; assay type: functional; set-up: scale not given: the % may be the effect or the level left
[9] = test system: PC-3; test: Cytotoxicity against human PC3 cells at 2 ug/ml relative to control; assay type: cell-based; how it was run: as §5
[10] = test system: PC-3; test: Decrease in IL8 secretion in human PC3 cells at 4 ug/ml; assay type: functional; set-up: scale not given: the % may be the effect or the level left
How it was run: (§6)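 PC-3 cells seeded 2 × 10^5/well, grown 24 h, washed with PBS and switched to serum-free RPMI 1640. GFLX added (0.1 N NaOH vehicle control) and cells incubated 24 h without stimulus. IL-8 in medium quantified by ELISA; means ± SD of three experiments.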

[11] = test system: PC-3; test: Suppression IL8 secretion in human PC3 cells at 16 ug/ml added simultaneously with TNF alpha; assay type: functional; how it was run: as §3
[12] = test system: PC-3; test: Decrease in IL8 secretion in human PC3 cells; assay type: functional, cell-based; how it was run: as §6
[13] = test system: PC-3; test: Inhibition of TNF alpha-induced NF kappaB activation in human PC3 cells at 16 ug/ml; assay type: functional, cell-based; how it was run: as §1
[14] = test system: PC-3; test: Suppression of 1 ng/ml LPS-stimulated IL8 secretion in human PC3 cells; assay type: functional
[15] = Decrease in IL8 secretion in human prostatic myofibroblast cells at 4 ug/ml; assay type: functional; set-up: scale not given: the % may be the effect or the level left
[16] = test system: PC-3; test: Suppression of TNF alpha-stimulated IL8 D-188 mutant promoter activity in human PC3 cells at 16 ug/ml dual luciferase reporter assay; assay type: functional, cell-based; how it was run: as §4
[17] = test system: PC-3; test: Suppression of TNF alpha-stimulated IL8 promoter activity in human PC3 cells; assay type: functional, cell-based
How it was run: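 PC-3 cells transfected with IL-8 promoter (−1481 to +44 bp) in pGL3-Basic plus pRL-TK. 24 h later, GFLX at 0, 2, 4 or 16 μg/ml for 24 h. Serum-free medium with same GFLX and TNF-α 10 ng/ml for 2 h. Dual luciferase read-out; means ± SD, three experiments.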

[18] = test system: PC-3; test: Cytotoxicity against human PC3 cells at 4 ug/ml relative to control; assay type: cell-based; how it was run: as §5
[19] = test system: PC-3; test: Suppression of 0.1 ng/ml LPS-stimulated IL8 secretion in human PC3 cells; assay type: functional
[20] = test system: PC-3; test: Reduction of Mycoplasma hominis-stimulated IL8 secretion in human PC3 cells; assay type: functional; set-up: scale not given: the % may be the effect or the level left; how it was run: as §2
[21] = test system: PC-3; test: Suppression of TNF alpha-stimulated IL8 mutant promoter activity in human PC3 cells at 16 ug/ml by dual luciferase reporter assay
[22] = test system: PC-3; test: Inhibition of peptidoglycan-induced NF kappaB activation in human PC3 cells at 16 ug/ml; assay type: functional, cell-based; how it was run: as §1
[23] = test system: PC-3; test: Suppression of TNF alpha-stimulated IL8 secretion in human PC3 cells at 16 ug/ml added 60 mins after stimulation; assay type: functional, cell-based; how it was run: as §3
[24] = test system: PC-3; test: Suppression of TNF alpha-stimulated IL8 D-170 mutant promoter activity in human PC3 cells at 16 ug/ml dual luciferase reporter assay; assay type: functional, cell-based; how it was run: as §4
[25] = test system: PC-3; test: Decrease in IL8 secretion in human PC3 cells at 16 ug/ml; assay type: functional; set-up: scale not given: the % may be the effect or the level left; how it was run: as §6
[26] = test system: PC-3; test: Reduction of peptidoglycan-stimulated IL8 secretion in human PC3 cells; assay type: functional; set-up: scale not given: the % may be the effect or the level left; how it was run: as §2

Structure (SMILES): COc1c(N2CCNC(C)C2)c(F)cc2c(=O)c(C(=O)O)cn(C3CC3)c12 (stereo unspecified) [GATIFLOXACIN]
- Activity [1]: inactive
- Activity [2]: Active
- Activity [3]: 34%
- Activity [4]: Active
- inhibition at 16 µg/mL [5]: 25%
- Activity [6]: Active
- Activity [7]: 96.6%
- Activity [8]: 50%
- Activity [9]: 97.6%
- Activity [10]: 22%
- Activity [11]: 37%
- Activity [12]: Dose-dependent effect
- Activity [13]: inactive
- Activity [14]: 16%
- Activity [15]: 19%
- Activity [16]: Active
- Activity [17]: Active
- Activity [18]: 100%
- Activity [19]: 19%
- Activity [20]: 52%
- Activity [21]: Active
- Activity [22]: inactive
- Activity [23]: Active
- Activity [24]: inactive
- Activity [25]: 38%
- Activity [26]: 42%
